Laboratory results: ChEMBL document CHEMBL1165965, “Synthesis and structure-activity relationships of 1,2,3,4-tetrahydropyrido[2,3-b]pyrazines as potent and selective inhibitors of the anaplastic lymphoma kinase” (Bioorg Med Chem, 2010)

How the values were obtained:
[1] = biological target: T1, Inhibitor of nuclear factor kappa-B kinase subunit alpha (Homo sapiens) (UniProt O15111); experiment: Inhibition of IKK-alpha at 1 uM
T1 sequence (whole entry): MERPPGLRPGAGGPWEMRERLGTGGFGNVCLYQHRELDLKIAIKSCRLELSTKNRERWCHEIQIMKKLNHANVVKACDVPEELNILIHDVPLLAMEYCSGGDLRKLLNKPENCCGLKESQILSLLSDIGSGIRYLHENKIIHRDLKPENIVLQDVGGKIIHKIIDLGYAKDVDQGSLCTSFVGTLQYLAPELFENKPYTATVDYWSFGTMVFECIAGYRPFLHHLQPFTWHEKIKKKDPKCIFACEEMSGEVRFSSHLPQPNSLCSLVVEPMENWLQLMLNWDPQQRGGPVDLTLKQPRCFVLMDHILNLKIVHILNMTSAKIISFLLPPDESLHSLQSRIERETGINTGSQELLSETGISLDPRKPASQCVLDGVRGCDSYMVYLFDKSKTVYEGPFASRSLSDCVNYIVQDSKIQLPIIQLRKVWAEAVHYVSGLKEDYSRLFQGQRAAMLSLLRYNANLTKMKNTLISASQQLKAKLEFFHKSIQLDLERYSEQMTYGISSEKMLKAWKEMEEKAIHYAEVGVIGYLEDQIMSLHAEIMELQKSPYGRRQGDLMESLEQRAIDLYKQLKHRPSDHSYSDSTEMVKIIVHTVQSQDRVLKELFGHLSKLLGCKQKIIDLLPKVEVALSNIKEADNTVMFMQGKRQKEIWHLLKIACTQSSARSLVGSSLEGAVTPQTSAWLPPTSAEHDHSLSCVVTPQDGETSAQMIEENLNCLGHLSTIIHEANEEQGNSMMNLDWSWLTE

[2] = biological target: Tyrosine-protein kinase JAK2 (Homo sapiens) (UniProt O60674); experiment: Inhibition of JAK2 JH1 catalytic domain at 1 uM
Chain of Tyrosine-protein kinase JAK2 (Homo sapiens) (O60674 whole entry, the tested form may be a part): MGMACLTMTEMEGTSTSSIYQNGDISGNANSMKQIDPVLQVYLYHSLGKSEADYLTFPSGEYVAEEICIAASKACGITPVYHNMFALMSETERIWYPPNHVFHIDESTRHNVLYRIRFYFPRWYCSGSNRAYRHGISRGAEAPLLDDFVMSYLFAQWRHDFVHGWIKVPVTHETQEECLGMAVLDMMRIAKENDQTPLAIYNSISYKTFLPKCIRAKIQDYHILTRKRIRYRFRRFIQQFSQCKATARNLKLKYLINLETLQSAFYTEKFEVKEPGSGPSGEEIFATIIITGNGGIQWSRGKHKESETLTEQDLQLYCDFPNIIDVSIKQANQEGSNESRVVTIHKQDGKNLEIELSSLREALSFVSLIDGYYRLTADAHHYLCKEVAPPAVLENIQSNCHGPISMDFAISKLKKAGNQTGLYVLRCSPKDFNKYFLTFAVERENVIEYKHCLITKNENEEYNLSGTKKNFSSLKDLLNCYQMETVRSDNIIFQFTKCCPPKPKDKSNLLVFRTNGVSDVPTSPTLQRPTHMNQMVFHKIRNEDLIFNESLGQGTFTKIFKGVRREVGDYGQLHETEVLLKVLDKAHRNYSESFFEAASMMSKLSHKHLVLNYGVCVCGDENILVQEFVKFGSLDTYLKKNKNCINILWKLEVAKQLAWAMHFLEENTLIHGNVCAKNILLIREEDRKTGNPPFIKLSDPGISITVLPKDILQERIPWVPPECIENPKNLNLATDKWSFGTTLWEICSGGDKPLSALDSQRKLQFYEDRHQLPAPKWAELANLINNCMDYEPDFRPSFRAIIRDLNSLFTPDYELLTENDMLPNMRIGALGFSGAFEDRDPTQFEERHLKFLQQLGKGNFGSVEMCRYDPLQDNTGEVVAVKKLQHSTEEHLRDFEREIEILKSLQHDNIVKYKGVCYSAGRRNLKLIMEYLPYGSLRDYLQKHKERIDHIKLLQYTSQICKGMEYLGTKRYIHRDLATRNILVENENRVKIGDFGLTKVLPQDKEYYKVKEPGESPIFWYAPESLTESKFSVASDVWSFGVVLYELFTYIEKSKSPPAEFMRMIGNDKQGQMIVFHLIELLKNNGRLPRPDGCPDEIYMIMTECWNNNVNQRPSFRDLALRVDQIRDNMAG
Outline: (§1)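 Single-concentration screen on the Ambit KINOMEscan platform, run against a panel of 250–400 kinases. Per-kinase inhibition was also summarized as S(90), the fraction of kinases inhibited by more than 90%.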

[3] = biological target: Leukocyte tyrosine kinase receptor (Homo sapiens) (UniProt P29376); experiment: Inhibition of LTK at 1 uM; outline: as §1
Chain of Leukocyte tyrosine kinase receptor (Homo sapiens) (P29376 whole entry): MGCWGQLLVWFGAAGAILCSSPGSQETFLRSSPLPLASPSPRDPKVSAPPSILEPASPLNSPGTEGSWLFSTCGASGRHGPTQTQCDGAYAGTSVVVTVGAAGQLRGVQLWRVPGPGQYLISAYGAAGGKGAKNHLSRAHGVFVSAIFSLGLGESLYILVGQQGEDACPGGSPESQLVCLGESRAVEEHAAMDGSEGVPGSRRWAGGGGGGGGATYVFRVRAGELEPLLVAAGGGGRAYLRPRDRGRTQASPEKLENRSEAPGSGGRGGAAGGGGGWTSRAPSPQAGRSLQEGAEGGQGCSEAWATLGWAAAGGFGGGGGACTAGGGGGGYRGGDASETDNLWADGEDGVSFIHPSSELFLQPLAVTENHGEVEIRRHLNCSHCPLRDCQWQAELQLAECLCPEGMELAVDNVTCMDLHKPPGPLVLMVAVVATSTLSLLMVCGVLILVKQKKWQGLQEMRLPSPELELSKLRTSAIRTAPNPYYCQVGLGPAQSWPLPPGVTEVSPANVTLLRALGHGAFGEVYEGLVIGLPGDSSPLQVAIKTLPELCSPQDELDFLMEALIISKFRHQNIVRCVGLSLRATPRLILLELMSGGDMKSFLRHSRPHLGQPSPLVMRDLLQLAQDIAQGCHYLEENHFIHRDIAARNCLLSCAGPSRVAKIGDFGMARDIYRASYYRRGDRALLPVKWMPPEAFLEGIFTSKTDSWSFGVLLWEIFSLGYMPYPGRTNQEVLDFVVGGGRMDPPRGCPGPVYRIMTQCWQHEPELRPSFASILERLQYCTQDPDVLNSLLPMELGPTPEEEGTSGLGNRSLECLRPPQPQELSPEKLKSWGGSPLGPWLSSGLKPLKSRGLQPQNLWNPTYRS

[4] = biological target: T2, Dual specificity mitogen-activated protein kinase kinase 4 (Homo sapiens) (UniProt P45985); experiment: Inhibition of MEK4 at 1 uM
T2 sequence (whole entry): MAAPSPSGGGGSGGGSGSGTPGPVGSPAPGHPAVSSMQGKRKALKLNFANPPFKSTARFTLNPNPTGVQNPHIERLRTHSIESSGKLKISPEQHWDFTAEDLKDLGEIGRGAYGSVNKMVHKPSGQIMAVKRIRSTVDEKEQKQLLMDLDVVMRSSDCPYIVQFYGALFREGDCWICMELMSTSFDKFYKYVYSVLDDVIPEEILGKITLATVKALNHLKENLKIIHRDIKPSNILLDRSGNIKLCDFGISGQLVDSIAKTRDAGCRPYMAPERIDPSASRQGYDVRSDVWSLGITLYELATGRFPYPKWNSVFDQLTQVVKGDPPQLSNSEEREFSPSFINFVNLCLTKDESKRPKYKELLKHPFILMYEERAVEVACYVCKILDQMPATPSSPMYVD

[5] = biological target: Cyclin-dependent kinase 18 (Homo sapiens) (UniProt Q07002); experiment: Inhibition of PCTK3 at 1 uM
Chain of Cyclin-dependent kinase 18 (Homo sapiens) (Q07002 whole entry): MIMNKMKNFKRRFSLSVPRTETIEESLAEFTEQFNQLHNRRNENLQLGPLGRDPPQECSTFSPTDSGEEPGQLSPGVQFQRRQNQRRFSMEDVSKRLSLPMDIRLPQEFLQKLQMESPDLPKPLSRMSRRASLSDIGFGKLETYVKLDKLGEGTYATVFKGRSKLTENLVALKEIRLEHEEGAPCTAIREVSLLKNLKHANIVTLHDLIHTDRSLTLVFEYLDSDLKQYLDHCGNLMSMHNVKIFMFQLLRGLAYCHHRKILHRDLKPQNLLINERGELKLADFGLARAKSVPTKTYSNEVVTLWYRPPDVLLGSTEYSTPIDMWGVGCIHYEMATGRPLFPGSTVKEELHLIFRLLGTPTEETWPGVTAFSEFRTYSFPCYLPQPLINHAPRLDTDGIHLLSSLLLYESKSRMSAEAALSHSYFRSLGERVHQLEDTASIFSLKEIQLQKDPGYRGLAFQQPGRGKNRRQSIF

[6] = biological target: Interferon-induced, double-stranded RNA-activated protein kinase (Homo sapiens) (UniProt P19525); experiment: Inhibition of PRKR at 1 uM
Chain of Interferon-induced, double-stranded RNA-activated protein kinase (Homo sapiens) (P19525 whole entry, the tested form may be a part): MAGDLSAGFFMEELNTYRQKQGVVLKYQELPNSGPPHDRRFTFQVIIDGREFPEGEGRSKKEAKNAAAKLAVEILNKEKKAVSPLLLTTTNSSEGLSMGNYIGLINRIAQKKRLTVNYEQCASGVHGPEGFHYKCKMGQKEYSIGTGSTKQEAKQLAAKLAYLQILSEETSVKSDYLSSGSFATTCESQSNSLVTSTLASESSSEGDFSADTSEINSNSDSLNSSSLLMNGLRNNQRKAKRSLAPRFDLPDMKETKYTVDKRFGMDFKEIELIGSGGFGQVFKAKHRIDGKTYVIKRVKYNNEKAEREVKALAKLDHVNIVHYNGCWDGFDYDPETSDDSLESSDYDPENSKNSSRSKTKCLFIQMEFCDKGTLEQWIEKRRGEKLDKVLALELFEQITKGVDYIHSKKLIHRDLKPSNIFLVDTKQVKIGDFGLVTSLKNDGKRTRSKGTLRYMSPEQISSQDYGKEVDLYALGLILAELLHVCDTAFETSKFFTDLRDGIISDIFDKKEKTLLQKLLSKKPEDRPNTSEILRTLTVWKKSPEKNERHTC

[7] = biological target: Ribosomal protein S6 kinase alpha-1 (Homo sapiens) (UniProt Q15418); experiment: Inhibition of RPS6KA1 C-terminal domain2 at 1 uM
Chain of Ribosomal protein S6 kinase alpha-1 (Homo sapiens) (Q15418 whole entry, the tested form may be a part): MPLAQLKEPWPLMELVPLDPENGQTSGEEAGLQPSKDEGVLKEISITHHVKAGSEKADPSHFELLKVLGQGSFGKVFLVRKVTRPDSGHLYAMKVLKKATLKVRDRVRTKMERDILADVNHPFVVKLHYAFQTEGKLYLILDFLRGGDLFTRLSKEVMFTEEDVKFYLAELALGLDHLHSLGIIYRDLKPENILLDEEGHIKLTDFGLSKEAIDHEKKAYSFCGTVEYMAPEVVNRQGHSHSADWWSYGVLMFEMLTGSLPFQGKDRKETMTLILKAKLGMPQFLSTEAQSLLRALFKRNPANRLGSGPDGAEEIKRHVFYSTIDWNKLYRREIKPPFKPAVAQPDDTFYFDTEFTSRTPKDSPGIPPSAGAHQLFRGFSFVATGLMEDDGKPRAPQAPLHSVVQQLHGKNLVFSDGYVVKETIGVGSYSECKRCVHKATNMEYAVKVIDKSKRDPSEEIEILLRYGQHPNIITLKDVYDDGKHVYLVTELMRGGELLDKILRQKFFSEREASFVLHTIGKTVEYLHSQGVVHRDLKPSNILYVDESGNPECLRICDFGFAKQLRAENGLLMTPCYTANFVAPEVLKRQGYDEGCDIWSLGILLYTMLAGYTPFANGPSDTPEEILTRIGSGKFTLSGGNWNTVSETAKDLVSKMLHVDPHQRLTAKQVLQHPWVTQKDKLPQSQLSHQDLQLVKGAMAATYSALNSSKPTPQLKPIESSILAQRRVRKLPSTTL

[8] = biological target: T3, NUAK family SNF1-like kinase 2 (Homo sapiens) (UniProt Q9H093); experiment: Inhibition of SNARK at 1 uM
T3 sequence (whole entry): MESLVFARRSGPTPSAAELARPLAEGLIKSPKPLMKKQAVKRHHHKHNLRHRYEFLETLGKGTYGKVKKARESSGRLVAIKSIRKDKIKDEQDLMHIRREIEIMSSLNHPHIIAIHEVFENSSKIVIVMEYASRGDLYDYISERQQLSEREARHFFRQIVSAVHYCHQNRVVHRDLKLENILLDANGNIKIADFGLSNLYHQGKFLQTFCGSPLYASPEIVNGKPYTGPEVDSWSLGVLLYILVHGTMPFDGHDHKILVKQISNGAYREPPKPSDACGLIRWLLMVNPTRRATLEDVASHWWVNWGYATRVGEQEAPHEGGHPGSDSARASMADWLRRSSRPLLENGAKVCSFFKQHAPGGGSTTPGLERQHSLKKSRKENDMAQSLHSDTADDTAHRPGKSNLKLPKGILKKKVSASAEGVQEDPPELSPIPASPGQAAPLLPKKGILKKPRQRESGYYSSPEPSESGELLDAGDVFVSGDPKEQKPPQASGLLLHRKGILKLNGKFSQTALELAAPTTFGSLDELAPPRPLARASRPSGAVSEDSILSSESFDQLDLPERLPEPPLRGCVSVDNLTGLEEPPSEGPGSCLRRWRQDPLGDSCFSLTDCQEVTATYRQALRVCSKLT

[9] = biological target: Tyrosine-protein kinase Srms (Homo sapiens) (UniProt Q9H3Y6); experiment: Inhibition of SRMS at 1 uM
Chain of Tyrosine-protein kinase Srms (Homo sapiens) (Q9H3Y6 whole entry): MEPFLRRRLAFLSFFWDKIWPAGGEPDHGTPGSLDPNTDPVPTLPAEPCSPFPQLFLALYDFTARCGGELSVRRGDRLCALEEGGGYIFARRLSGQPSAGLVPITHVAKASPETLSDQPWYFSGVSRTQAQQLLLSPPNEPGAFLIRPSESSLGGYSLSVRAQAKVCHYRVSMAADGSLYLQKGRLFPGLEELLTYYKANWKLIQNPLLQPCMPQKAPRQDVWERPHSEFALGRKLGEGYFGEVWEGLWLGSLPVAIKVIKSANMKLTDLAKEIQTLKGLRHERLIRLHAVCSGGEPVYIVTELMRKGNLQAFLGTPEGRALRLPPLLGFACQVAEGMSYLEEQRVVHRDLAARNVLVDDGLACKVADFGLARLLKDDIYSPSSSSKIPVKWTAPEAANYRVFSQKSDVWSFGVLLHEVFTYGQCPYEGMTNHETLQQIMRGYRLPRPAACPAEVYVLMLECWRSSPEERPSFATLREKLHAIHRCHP

[10] = biological target: RAC-gamma serine/threonine-protein kinase (Homo sapiens) (UniProt Q9Y243); experiment: Inhibition of AKT3 at 1 uM
Chain of RAC-gamma serine/threonine-protein kinase (Homo sapiens) (Q9Y243 whole entry): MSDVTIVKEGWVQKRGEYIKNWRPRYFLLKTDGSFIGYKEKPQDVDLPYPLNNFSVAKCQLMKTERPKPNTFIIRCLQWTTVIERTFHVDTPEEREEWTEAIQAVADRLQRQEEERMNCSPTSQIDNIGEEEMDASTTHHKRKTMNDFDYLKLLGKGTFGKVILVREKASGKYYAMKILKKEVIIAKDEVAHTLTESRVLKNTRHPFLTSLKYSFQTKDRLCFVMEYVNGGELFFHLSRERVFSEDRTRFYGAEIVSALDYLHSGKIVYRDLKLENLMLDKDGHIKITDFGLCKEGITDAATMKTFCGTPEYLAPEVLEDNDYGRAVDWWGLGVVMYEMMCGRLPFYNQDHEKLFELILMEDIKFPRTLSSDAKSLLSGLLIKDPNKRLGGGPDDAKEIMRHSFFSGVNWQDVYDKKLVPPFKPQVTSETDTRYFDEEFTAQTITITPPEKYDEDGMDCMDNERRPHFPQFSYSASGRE
Outline: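 Ambit KINOMEscan screen at a single concentration across a 250–400 kinase panel, recorded as percent inhibition. Selectivity was expressed as S(90), the fraction of kinases inhibited >90%.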

[11] = biological target: Epidermal growth factor receptor (Homo sapiens) (UniProt P04626+P00533+Q15303+P21860); experiment: Inhibition of EGFR L747-E749del, A750P mutant at 1 uM; type: protein assay
Outline: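 Single-concentration screen using Ambit Bioscience KINOMEscan technology across a panel of 250–400 kinases. Per-kinase inhibition from this screen was summarized as S(90), the fraction of kinases inhibited by more than 90%.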

CN1CCN(c2ccc(-c3cnc4c(c3)N(Cc3cc(F)ccc3F)CCN4)cn2)CC1
inhibition [1]: < 50%
inhibition [2]: 94.7%
inhibition [3]: 96.8%
inhibition [4]: < 50%
inhibition [5]: < 50%
inhibition [6]: < 50%
inhibition [7]: < 50%
inhibition [8]: 90%
inhibition [9]: < 50%
inhibition [10]: < 50%
inhibition [11]: < 50%

CC(=O)N1CCN(c2cc(-c3cnc4c(c3)N(Cc3cc(Cl)ccc3C(F)(F)F)CCN4)ccn2)CC1
inhibition [1]: < 50%
inhibition [2]: 96%
inhibition [3]: 99%
inhibition [4]: < 50%
inhibition [5]: < 50%
inhibition [6]: < 50%
inhibition [7]: < 50%
inhibition [8]: 71%
inhibition [9]: < 50%
inhibition [10]: < 50%
inhibition [11]: < 50%

CN1CCN(c2ccc(-c3cnc4c(c3)N(Cc3c(F)ccc(F)c3Cl)CCN4)cn2)CC1
inhibition [1]: < 50%
inhibition [2]: 77%
inhibition [3]: 97%
inhibition [4]: < 50%
inhibition [5]: < 50%
inhibition [6]: < 50%
inhibition [7]: < 50%
inhibition [8]: 90%
inhibition [9]: < 50%
inhibition [10]: < 50%
inhibition [11]: < 50%

FC(F)(F)c1ccc(Cl)cc1CN1CCNc2ncc(-c3ccnc(N4CCNCC4)c3)cc21
inhibition [1]: < 50%
inhibition [2]: 97%
inhibition [3]: 100%
inhibition [4]: < 50%
inhibition [5]: < 50%
inhibition [6]: < 50%
inhibition [7]: < 50%
inhibition [8]: 93%
inhibition [9]: < 50%
inhibition [10]: < 50%
inhibition [11]: < 50%

CN1CCN(c2ccc(-c3cnc4c(c3)N(Cc3cc(Cl)ccc3Cl)CCN4)cn2)CC1
inhibition [1]: < 50%
inhibition [2]: 95%
inhibition [3]: 97%
inhibition [4]: < 50%
inhibition [5]: < 50%
inhibition [6]: < 50%
inhibition [7]: < 50%
inhibition [8]: 81%
inhibition [9]: < 50%
inhibition [10]: < 50%
inhibition [11]: < 50%

O=C(c1ccc(-c2cnc3c(c2)N(Cc2cc(Cl)ccc2C(F)(F)F)CCN3)cc1)N1CCC(N2CCCC2)CC1
inhibition [2]: 99.5%
inhibition [3]: 80.7%
inhibition [6]: < 50%
inhibition [7]: < 50%
inhibition [9]: < 50%
inhibition [10]: < 50%
inhibition [11]: < 50%

O=C(O)c1ccc(-c2cnc3c(c2)N(Cc2cc(Cl)ccc2C(F)(F)F)CCN3)cc1
inhibition [2]: 95.1%
inhibition [3]: 92.7%
inhibition [6]: < 50%
inhibition [7]: < 50%
inhibition [10]: < 50%
inhibition [11]: < 50%

CN1CCN(c2ccc(-c3cnc4c(c3)N(Cc3cc(Cl)ccc3C(F)(F)F)CCN4)cn2)CC1
inhibition [1]: < 50%
inhibition [2]: 94%
inhibition [3]: 99%
inhibition [4]: < 50%
inhibition [5]: < 50%
inhibition [6]: < 50%
inhibition [7]: < 50%
inhibition [8]: 85%
inhibition [9]: < 50%
inhibition [10]: < 50%
inhibition [11]: < 50%

O=C(c1ccc(-c2cnc3c(c2)N(Cc2cc(Cl)ccc2C(F)(F)F)CCN3)cc1)N1CCCCC1
inhibition [2]: 96.3%
inhibition [3]: 89.3%
inhibition [6]: < 50%
inhibition [7]: < 50%
inhibition [10]: < 50%
inhibition [11]: < 50%

COC1CCN(C(=O)c2ccc(-c3cnc4c(c3)N(Cc3cc(Cl)ccc3C(F)(F)F)CCN4)cc2)CC1
inhibition [3]: 95.5%
inhibition [6]: < 50%
inhibition [7]: < 50%
inhibition [9]: < 50%
inhibition [10]: < 50%
inhibition [11]: < 50%
